Test results reported in ChEMBL document CHEMBL1140193, “Synthesis and anti-inflammatory evaluation of methylene bridged benzofuranyl imidazo[2,1-b][1,3,4]thiadiazoles” (Eur J Med Chem, 2008).

What was measured:
[1] = tested on: Rattus norvegicus; assay: Analgesic activity in Wistar albino rat […] assessed as reaction time for tail withdrawal at 100 mg/kg, po after 60 mins by tail flick method; type: functional
How it was run: (§1)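 Rat tail-flick test: latency for the rat to withdraw its tail from hot water at 55 ± 0.5 °C. Drugs given orally. Reaction time in seconds read at 60, 90, 120 and 300 min after dosing. Treated animals compared with control and with a nimesulide standard. Wistar albino rats, 150-200 g, either sex; food withdrawn 12 h before and during testing.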

[2] = tested on: Rattus norvegicus; assay: Antiinflammatory activity in Wistar albino rat assessed as inhibition of carrageenan-induced paw oedema at 100 mg/kg, po measured 0.5 hrs after carrageenan challenge; type: functional
How it was run: (§2)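 Albino rats, 6 per group, dosed orally at 100 mg kg^-1; ibuprofen 100 mg kg^-1 as standard. One hour after dosing, 0.1 ml of 1% carrageenan with 2% gum acacia in normal saline injected subplantar into the right hind paw. Paw volume measured by plethysmometer; % inhibition versus control calculated. One-way ANOVA with Dunnett's t test.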

[3] = tested on: Rattus norvegicus; assay: Antiinflammatory activity in Wistar albino rat assessed as inhibition of carrageenan-induced paw oedema at 100 mg/kg, po measured 1 hr after carrageenan challenge; type: functional; how it was run: as §2
[4] = tested on: Rattus norvegicus; assay: Toxicity in Wistar albino rat assessed as induction of haemorrhagic spots up to 3 g/kg, po after 8 hrs; type: organism-based; details: in vivo, 3000 mg/kg
How it was run: (§3)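 Acute toxicity: albino rats of either sex in groups of six, oral doses from 100 up to 3000 mg kg^-1. Rats observed continuously for 8 h for changes in motor activity, ataxia, tremors, convulsions, sedation and lacrimation. Ulceration and haemorrhagic spots also inspected.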

[5] = tested on: Rattus norvegicus; assay: Analgesic activity in Wistar albino rat […] assessed as increase in reaction time for tail withdrawal at 100 mg/kg, po after 300 mins by tail flick method; type: functional; how it was run: as §1
[6] = tested on: Rattus norvegicus; assay: Antiinflammatory activity in Wistar albino rat assessed as inhibition of carrageenan-induced paw oedema at 100 mg/kg, po measured 5 hrs after carrageenan challenge; type: functional; how it was run: as §2
[7] = tested on: Rattus norvegicus; assay: Antiinflammatory activity in Wistar albino rat assessed as inhibition of carrageenan-induced paw oedema at 100 mg/kg, po measured 2 hrs after carrageenan challenge; type: functional; how it was run: as §2
[8] = tested on: Rattus norvegicus; assay: Antiinflammatory activity in Wistar albino rat assessed as inhibition of carrageenan-induced paw oedema at 100 mg/kg, po measured 3 hrs after carrageenan challenge; type: functional; how it was run: as §2
[9] = tested on: Rattus norvegicus; assay: Analgesic activity in Wistar albino rat […] assessed as reaction time for tail withdrawal at 100 mg/kg, po after 120 mins by tail flick method; type: functional; how it was run: as §1
[10] = tested on: Rattus norvegicus; assay: Antiinflammatory activity in Wistar albino rat assessed as inhibition of carrageenan-induced paw oedema at 100 mg/kg, po measured 4 hrs after carrageenan challenge; type: functional; how it was run: as §2
[11] = tested on: Rattus norvegicus; assay: Toxicity in Wistar albino rat assessed as induction of convulsions and tremors up to 3 g/kg, po after 8 hrs; type: organism-based; details: in vivo, 3000 mg/kg; how it was run: as §3
[12] = tested on: Rattus norvegicus; assay: Analgesic activity in Wistar albino rat […] assessed as reaction time for tail withdrawal at 100 mg/kg, po after 180 mins by tail flick method; type: functional
[13] = tested on: Rattus norvegicus; assay: Toxicity in Wistar albino rat assessed as induction of gastric ulceration up to 3 g/kg, po after 8 hrs; type: organism-based, Stomach; details: in vivo, 3000 mg/kg; how it was run: as §3
[14] = tested on: Rattus norvegicus; assay: Toxicity in Wistar albino rat assessed as effect on motor activity up to 3 g/kg, po after 8 hrs; type: organism-based; details: in vivo, 3000 mg/kg; how it was run: as §3
[15] = tested on: Rattus norvegicus; assay: Analgesic activity in Wistar albino rat […] assessed as reaction time for tail withdrawal at 100 mg/kg, po after 30 mins by tail flick method; type: functional
[16] = tested on: Rattus norvegicus; assay: Toxicity in Wistar albino rat assessed as induction of sedation up to 3 g/kg, po after 8 hrs; type: organism-based; details: in vivo, 3000 mg/kg; how it was run: as §3
[17] = tested on: Rattus norvegicus; assay: Analgesic activity in Wistar albino rat […] assessed as increase in reaction time for tail withdrawal at 100 mg/kg, po after 180 mins by tail flick method; type: functional
[18] = tested on: Rattus norvegicus; assay: Analgesic activity in Wistar albino rat […] assessed as reaction time for tail withdrawal at 100 mg/kg, po after 300 mins by tail flick method; type: functional; how it was run: as §1
[19] = tested on: Rattus norvegicus; assay: Toxicity in Wistar albino rat assessed as mortality up to 3 g/kg, po after 24 hrs; type: organism-based; details: in vivo, 3000 mg/kg
How it was run: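 Albino rats of either sex, six per group, dosed orally from 100 up to 3000 mg kg^-1 body weight. Animals were watched continuously for 8 h for signs of acute toxicity such as altered motor activity, ataxia, tremors, convulsions, sedation and lacrimation, and were checked for mortality over a 24 h period. Food was withheld for 12 h before dosing.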

SMILES | Activity [1] [s] | inhibition in vivo at 100 mg/kg [2] [%] | inhibition in vivo at 100 mg/kg [3] [%] | Activity [4] | Activity [5] [%] | inhibition in vivo at 100 mg/kg [6] [%] | inhibition in vivo at 100 mg/kg [7] [%] | inhibition in vivo at 100 mg/kg [8] [%] | Activity [9] [s] | inhibition in vivo at 100 mg/kg [10] [%] | Activity [11] | Activity [12] [s] | Activity [13] | Activity [14] | Activity [15] [s] | Activity [16] | Activity [17] [%] | Activity [18] [s] | Activity [19]
Cc1ccc2c(Cc3nn4c(CN5CCOCC5)c(-c5ccc(Cl)cc5)nc4s3)coc2c1 | 5.45 | 4.77 | 15.5 | Non-toxic | 159.03 | 50.4 | 28.9 | 43.4 | 6.767 | 48 | Non-toxic | 8.2 | Non-toxic | Non-toxic | 3.767 | Non-toxic | 205.62 | 6.95 | Non-toxic
Cc1ccc2c(Cc3nn4c(/C=N/O)c(-c5ccc(Cl)cc5)nc4s3)coc2c1 | 2.667 | 6 | 5.19 | Non-toxic | -3.09 | 31 | 11.2 | 10 | 2.633 | 11.1 | Non-toxic | 2.717 | Non-toxic | Non-toxic | 2.483 | Non-toxic | 1.26 | 2.6 | Non-toxic
